# How the values were obtained:
# [1] = biological target: Sodium-dependent serotonin transporter (Rattus norvegicus) (UniProt P31652); assay: Displacement of [3H]citalopram from Sprague-Dawley rat brain stem SERT site S1 at 10 uM by scintillation counting analysis; type: tissue-based
# [2] = biological target: Sodium-dependent serotonin transporter (Rattus norvegicus, UniProt P31652); assay: Displacement of [3H]citalopram from Sprague-Dawley rat brain stem SERT site S1 by scintillation counting analysis
# [3] = species on record: Rattus norvegicus; assay: Displacement of [3H]nisoxetine from Sprague-Dawley rat brain frontal cortex NET at 10 uM by scintillation counting analysis; type: tissue-based
# Method in brief: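 Rat frontal cortex membranes (8 mg original wet weight) in Tris/NaCl/KCl buffer, pH 7.4, with 0.5 nM [3H]nisoxetine for 180 min at 0–4°C. Single test concentration of 10 µM. Nonspecific binding defined with desipramine. Filtration on GF/B filters, then scintillation counting. Result reported as percent displacement.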
# [4] = Displacement of [3H]nisoxetine from Sprague-Dawley rat brain frontal cortex NET by scintillation counting analysis; type: tissue-based
# Method in brief: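 Frontal cortex membranes from male Sprague-Dawley rats incubated with 0.5 nM [3H]nisoxetine for 180 min at 0–4°C in pH 7.4 Tris/NaCl/KCl buffer. Desipramine used for nonspecific binding. Full concentration curves run for compounds giving >70% displacement at 10 µM. Filtration and scintillation counting; Ki calculated.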
# [5] = biological target: T1, Sodium-dependent serotonin transporter (Homo sapiens, UniProt P31645); assay: biochemical; type: cell-based, COS-7
# Target sequence in this assay (P31645 whole entry): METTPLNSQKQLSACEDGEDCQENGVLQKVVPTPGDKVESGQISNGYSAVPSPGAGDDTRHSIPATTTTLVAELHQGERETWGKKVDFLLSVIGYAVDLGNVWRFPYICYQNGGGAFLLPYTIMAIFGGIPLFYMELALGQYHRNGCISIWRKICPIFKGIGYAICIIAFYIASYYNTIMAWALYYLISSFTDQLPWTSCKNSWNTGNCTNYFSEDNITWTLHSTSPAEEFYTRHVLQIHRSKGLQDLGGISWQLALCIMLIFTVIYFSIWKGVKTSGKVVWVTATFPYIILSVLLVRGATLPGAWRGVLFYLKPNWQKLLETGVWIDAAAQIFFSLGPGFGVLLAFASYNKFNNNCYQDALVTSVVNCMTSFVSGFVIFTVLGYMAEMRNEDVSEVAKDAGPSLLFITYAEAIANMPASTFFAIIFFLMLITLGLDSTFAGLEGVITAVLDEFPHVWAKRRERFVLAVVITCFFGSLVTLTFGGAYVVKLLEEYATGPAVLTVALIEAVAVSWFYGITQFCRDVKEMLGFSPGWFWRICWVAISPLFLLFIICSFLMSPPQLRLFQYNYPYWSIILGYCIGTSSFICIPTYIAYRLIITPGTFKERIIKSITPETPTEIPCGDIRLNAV
# [6] = species on record: Rattus norvegicus; assay: Selectivity ratio of Ki for Sprague-Dawley rat brain frontal cortex NET to Ki for Sprague-Dawley rat brain stem SERT; type: tissue-based
# [7] = biological target: T1, Sodium-dependent serotonin transporter; details: COS-7
# Target sequence in this assay (P31645 whole entry, looked up): as the sequence (P31645 whole entry) above
# Sodium-dependent serotonin transporter (Rattus norvegicus, UniProt P31652), sequence (P31652 whole entry): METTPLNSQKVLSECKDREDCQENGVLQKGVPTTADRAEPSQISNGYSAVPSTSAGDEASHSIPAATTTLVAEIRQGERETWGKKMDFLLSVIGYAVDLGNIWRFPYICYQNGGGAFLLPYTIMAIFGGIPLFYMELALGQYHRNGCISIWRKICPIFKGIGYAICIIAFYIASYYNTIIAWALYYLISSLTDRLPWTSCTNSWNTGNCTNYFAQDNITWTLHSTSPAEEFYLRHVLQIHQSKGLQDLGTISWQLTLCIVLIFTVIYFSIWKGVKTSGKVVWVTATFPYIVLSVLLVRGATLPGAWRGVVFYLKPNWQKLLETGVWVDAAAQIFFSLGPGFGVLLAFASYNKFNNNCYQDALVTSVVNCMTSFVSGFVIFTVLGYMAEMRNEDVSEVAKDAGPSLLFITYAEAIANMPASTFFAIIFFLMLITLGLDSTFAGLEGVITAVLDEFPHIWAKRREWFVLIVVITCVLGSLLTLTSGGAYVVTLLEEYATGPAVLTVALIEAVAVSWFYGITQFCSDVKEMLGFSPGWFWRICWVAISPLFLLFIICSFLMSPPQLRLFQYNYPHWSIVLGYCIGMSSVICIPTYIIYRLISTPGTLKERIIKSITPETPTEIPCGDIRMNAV
# Sodium-dependent serotonin transporter (Rattus norvegicus), sequence (P31652 whole entry): as above
SMILES,inhibition [3] [%],Ki [4] [nM],further results
CN(CCCC1(c2ccc(F)cc2)OCc2cc(C#N)ccc21)Cc1ccc2c(c1)Cc1ccccc1-2 (racemic),60.3,–,inhibition [1]: > 70%; Ki [2]: 19 nM
CN(CCCC1(c2ccc(F)cc2)OCc2cc(C#N)ccc21)Cc1ccncc1 (racemic),28.1,–,–
CN(C)CCCC1(c2ccc(-c3cccc(C#N)c3)cc2)OCc2cc(C#N)ccc21 (racemic),–,2800,–
CN(C)CCCC1(c2ccc(F)cc2)OCc2cc(-c3ccc(N)cc3)ccc21 (racemic),42,–,–
CN(C)CCCC1(c2ccc(F)cc2)OCc2cc(CN3CCCCC3)ccc21 (racemic),29.3,–,–
CN(C)CCCC1(c2ccc(F)cc2)OCc2cc(C(N)=O)ccc21 (racemic),–,123,–
CN(CCN)CCCC1(c2ccc(F)cc2)OCc2cc(C#N)ccc21 (racemic),20.2,–,–
CN(C)CCCC(O)(c1ccc(Br)cc1)c1ccc(C#N)cc1CO (racemic),17,–,–
CN(CCCC1(c2ccc(F)cc2)OCc2cc(C#N)ccc21)CCc1ccccc1 (racemic),–,179,inhibition [1]: > 70%; Ki [2]: 40.9 nM; IC50 [5]: 5300 nM; Ratio Ki [6]: 4.4
COc1ccc2[nH]cc(CN(C)CCCC3(c4ccc(F)cc4)OCc4cc(C#N)ccc43)c2c1 (racemic),–,5090,–
CN(C)CCCC1(c2ccc(F)cc2)OCc2cc(CN(C)C)ccc21 (racemic),21.9,–,–
CN(CCCC1(c2ccc(F)cc2)OCc2cc(C#N)ccc21)Cc1ccc2ccccc2c1 (racemic),–,272,–
CN(C)CCCC1(c2ccc(-c3cccc(N)c3)cc2)OCc2cc(C#N)ccc21 (racemic),–,7020,–
CN(CCCC1(c2ccc(F)cc2)OCc2cc(C#N)ccc21)Cc1csc2ccccc12 (racemic),62.9,–,–
CN(CCCC1(c2ccc(F)cc2)OCc2cc(C#N)ccc21)Cc1coc2ccccc12 (racemic),–,265,–
COc1ccccc1N1CCN(Cc2ccc3c(c2)COC3(CCCN(C)C)c2ccc(F)cc2)CC1 (racemic),39.7,–,–
CN(C)CCCC1(c2ccc(F)cc2)OCc2cc(CN3CCOCC3)ccc21 (racemic),–,> 80000,inhibition [1]: > 70%; Ki [2]: 13.6 nM
CN(C)CCCC1(c2ccc(F)cc2)OCc2cc(CN)ccc21 (racemic),33.2,–,–
CN(C)CCCC1(c2ccc(F)cc2)OCc2cc(CNCc3ccc4c(c3)Cc3ccccc3-4)ccc21 (racemic),–,2330,inhibition [1]: > 70%; Ki [2]: 23.6 nM; Ratio Ki [6]: 99
CN(C)CCCC1(c2ccc(F)cc2)OCc2cc(/C=C/Cc3ccccc3)ccc21 (racemic),–,4750,–
CN(C)CCCC1(c2ccc(F)cc2)OCc2cc(CNCc3ccc4ccccc4c3)ccc21 (racemic),–,653,–

SMILES,inhibition [3] [%],Ki [4] [nM],further results
CN(CCCC1(c2ccc(F)cc2)OCc2cc(C#N)ccc21)Cc1ccc(N(C)C)cc1 (racemic),–,1380,–
COC(=O)c1ccc2c(c1)COC2(CCCN(C)C)c1ccc(F)cc1 (racemic),64.3,–,–
CCCN(C)CCCC1(c2ccc(F)cc2)OCc2cc(C#N)ccc21 (racemic),60.4,–,inhibition [1]: > 70%; Ki [2]: 118 nM
CCCCN(C)CCCC1(c2ccc(F)cc2)OCc2cc(C#N)ccc21 (racemic),–,276,inhibition [1]: > 70%; Ki [2]: 61.6 nM
"CN(C)CCCC1(c2ccc(F)cc2)OCc2cc(/C=C/c3ccccc3)ccc21 (single isomer, unassigned; (+))",–,–,IC50 [5]: 3400 nM
CN(C)CCCC1(c2ccc(F)cc2)OCc2cc(CN3CCN(c4ccccc4)CC3)ccc21 (racemic),–,11100,–
CN(C)CCCC1(c2ccc(F)cc2)OCc2cc(CN(C)CCCC3(c4ccc(F)cc4)OCc4cc(C#N)ccc43)ccc21 (racemic),65.1,–,–
CN(C)CCCC1(c2ccc(Br)cc2)OCc2cc(C#N)ccc21 (racemic),45,–,–
CN(CCCC1(c2ccc(F)cc2)OCc2cc(C#N)ccc21)CC1CC1 (racemic),69.8,–,–
CN(CCCC1(c2ccc(F)cc2)OCc2cc(C#N)ccc21)Cc1c[nH]c2ccccc12 (racemic),–,1300,–
CN(C)CCCC1(c2ccc(F)cc2)OCc2c(I)cccc21 (racemic),–,11300,–
CN(C)CCCC1(c2ccc(F)cc2)OCc2cc(-c3ccc([N+](=O)[O-])cc3)ccc21 (racemic),–,8280,–
CN(C)CCCC1(c2ccc(F)cc2)OCc2cc(CNCc3coc4ccccc34)ccc21 (racemic),–,284,–
CN(CCCCc1ccccc1)CCCC1(c2ccc(F)cc2)OCc2cc(C#N)ccc21 (racemic),–,448,–
CN(CCCC1(c2ccc(F)cc2)OCc2cc(C#N)ccc21)Cc1ccnc2ccccc12 (stereo not drawn),31.2,–,–
CN(C)CCCC1(c2ccc(/C=C/c3ccccc3)cc2)OCc2cc(C#N)ccc21 (racemic),44,–,T1/2 [7]: 44 min
CN(C)CCCC1(c2ccc(F)cc2)COc2ccc(Br)cc21 (racemic),–,4970,–
CN(C)CCCC1(c2ccc(F)cc2)OCc2cc(CN3CCN(c4cccc(Cl)c4Cl)CC3)ccc21 (racemic),19.7,–,–
CN(CCCC1(c2ccc(F)cc2)OCc2cc(C#N)ccc21)C1CC=C(c2c[nH]c3ccccc23)CC1 (racemic),–,1020,–
CN(C)CCCC1(c2ccc(F)cc2)OCc2cc(CNCc3ccc4c(c3)COC4(CCCN(C)C)c3ccc(F)cc3)ccc21 (racemic),66.9,–,–
CN(C)CCCC1(c2ccc(F)cc2)OCc2cc(C=O)ccc21 (racemic),46.1,–,–
